Assay results taken from ChEMBL document CHEMBL1275403 (J Med Chem, 2010).

Assays:
[1] = Inhibition of scrapie prion protein-mediated lag phase prion fibril formation after 72 hrs by amyloid seeding assay
Summary of the method: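 In vitro amyloid seeding assay of recombinant PrP fibril formation, with compounds at 2 μM. The read-out is lag phase in hours, compared against an untreated control. Significance was tested by Student's t-test, n = 4.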

ScGT1 [2] = experiment: Antiprion activity against scrapie prion protein-infected mouse ScGT1 cells assessed as accumulation of PrPSc at 1 uM after 5 days by Western blotting; type: cell-based
Summary of the method: (§1)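 ScGT1 cells in DMEM with 10% FBS were split 1:10 into Petri dishes and grown 2 days at 37 °C, 5% CO2. Non-toxic compound concentrations (10 nM–2 μM) were then added. After 5 days, cell proteins were extracted, quantified, proteinase K-digested and western-blotted. PK-resistant PrPSc was quantified by densitometry. EC50 is half-maximal inhibition. Values are mean of three experiments with SD.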

[3] = Cytotoxicity against mouse ScGT1 cells assessed as cell viability at 1 uM after 5 days by calcein-AM assay; type: cell-based; details: read-out: Activity
Summary of the method: (§2)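 ScGT1 cells in DMEM with 10% FBS were plated at 25000 cells/well. Compounds were dissolved in DMSO, diluted in PBS and added at 10 nM–10 μM. Cells were incubated 5 days at 37 °C, 5% CO2. Viability was read by calcein-AM fluorescence as average percent viable cells versus untreated control. Values are mean of three experiments with SD.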

[4] = Antiprion activity against scrapie prion protein-infected mouse ScGT1 cells assessed as accumulation of PrPSc after 5 days by Western blotting; type: cell-based; details: ScGT1, 120 h; summary of the method: as §1
[5] = Cytotoxicity against mouse ScGT1 cells assessed as cell viability at EC50 after 5 days by calcein-AM assay; type: cell-based; details: read-out: INH; summary of the method: as §2
[6] = Antioxidant activity in mouse ScGT1 cells assessed as inhibition of ROS formation at 1 uM after 3 hrs by TBARS assay; type: functional; details: ScGT1, 3 h
Summary of the method: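 ScGT1 cells were treated at 1 μM, and lipid hydroperoxides and aldehydes were measured by the TBARS assay. Results are expressed as average percent TBARS of treated cells versus untreated cells. A water-soluble vitamin E derivative served as positive control. Values are mean ± SD, n = 3.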

ScGT1 [7] = experiment: Antiprion activity against scrapie prion protein-infected mouse ScGT1 cells assessed as accumulation of PrPSc at 0.2 uM after 5 days by Western blotting; type: cell-based; summary of the method: as §1
[8] = Cytotoxicity against mouse ScGT1 cells assessed as cell viability at 0.2 uM after 5 days by calcein-AM assay; type: cell-based; details: read-out: Activity; summary of the method: as §2

O=C1C=C(NCCCNc2c3c(nc4cc(Cl)ccc24)CCCC3)C(=O)C=C1NCCCNc1c2c(nc3cc(Cl)ccc13)CCCC2 showed a TIME [1] of 57 h, an inhibition (ScGT1 [2]) of 105% and a viability at 120 h, 1 µM [3] of 78.6%. The EC50 [4] was 170 nM, the viability at 120 h [5] was 102% and the inhibition at 1 µM [6] was 69%.
With O=C1C=C(NCCCNc2ccnc3cc(Cl)ccc23)C(=O)c2ccccc21 the inhibition (ScGT1 [2]) was 2.9% and the viability at 120 h, 1 µM [3] was 94.3%.
Cc1c(C)c2c(c(C)c1O)CCC(C)(C(=O)O)O2 (configuration not stated) [TROLOX] gave an inhibition at 1 µM [6] of 71%.
Work on O=C1C=C(NCCNc2ccnc3cc(Cl)ccc23)C(=O)C=C1NCCNc1ccnc2cc(Cl)ccc12 yielded an inhibition (ScGT1 [2]) of 6.2% and a viability at 120 h, 1 µM [3] of 115%.
With O=C1C=C(NCCNc2c3c(nc4ccccc24)CCCC3)C(=O)C=C1NCCNc1c2c(nc3ccccc13)CCCC2 the inhibition (ScGT1 [2]) was 7.1% and the viability at 120 h, 1 µM [3] was 108%.
For COc1ccc2nc3cc(Cl)ccc3c(NCCCNC3=CC(=O)C(NCCCNc4c5ccc(Cl)cc5nc5ccc(OC)cc45)=CC3=O)c2c1, the TIME [1] was 45 h, the inhibition (ScGT1 [2]) was 89.7% and the viability at 120 h, 1 µM [3] was 65.5%. It also gave an EC50 [4] of 680 nM, a viability at 120 h [5] of 75.2% and an inhibition at 1 µM [6] of 83%.
O=C1C=C(NCCCNCCCNc2c3c(nc4ccccc24)CCCC3)C(=O)C=C1NCCCNCCCNc1c2c(nc3ccccc13)CCCC2 showed an inhibition (ScGT1 [2]) of 3.4% and a viability at 120 h, 1 µM [3] of 95.4%.
Compound COc1ccc2nc3cc(Cl)ccc3c(NCCCNCCCNC3=CC(=O)C(NCCCNCCCNc4c5ccc(Cl)cc5nc5ccc(OC)cc45)=CC3=O)c2c1 has an inhibition (ScGT1 [7]) of 5.4%, a viability at 120 h, 0.2 µM [8] of 65.8% and a viability at 120 h, 1 µM [3] of 1.5%.
In the case of O=C1C=C(NCCCNCCCNc2ccnc3cc(Cl)ccc23)C(=O)C=C1NCCCNCCCNc1ccnc2cc(Cl)ccc12, the TIME [1] is reported as 40 h, the inhibition (ScGT1 [2]) is reported as 49.1% and the viability at 120 h, 1 µM [3] is reported as 105%. It also gave an EC50 [4] of 1200 nM, a viability at 120 h [5] of 91.3% and an inhibition at 1 µM [6] of 83%.
COc1ccc2nc3cc(Cl)ccc3c(NCCCN3CCN(CCCNc4c5ccc(Cl)cc5nc5ccc(OC)cc45)CC3)c2c1 showed a TIME [1] of 55 h, an inhibition (ScGT1 [2]) of 102% and a viability at 120 h, 1 µM [3] of 75.6%. It also gave an EC50 [4] of 320 nM, a viability at 120 h [5] of 92.4% and an inhibition at 1 µM [6] of 93%.
O=C1C=C(NCCCNc2ccnc3cc(Cl)ccc23)C(=O)C=C1NCCCNc1ccnc2cc(Cl)ccc12 gave a TIME [1] of 53 h, an inhibition (ScGT1 [2]) of 85.5% and a viability at 120 h, 1 µM [3] of 100%. The EC50 [4] was 730 nM, the viability at 120 h [5] was 99.6% and the inhibition at 1 µM [6] was 83%.
With COc1ccc2nccc(NCCCNC3=CC(=O)C(NCCCNc4ccnc5ccc(OC)cc45)=CC3=O)c2c1 the inhibition (ScGT1 [2]) was 4.7% and the viability at 120 h, 1 µM [3] was 87.2%.
COc1ccc2nc3cc(Cl)ccc3c(NCCNC3=CC(=O)C(NCCNc4c5ccc(Cl)cc5nc5ccc(OC)cc45)=CC3=O)c2c1 showed an inhibition (ScGT1 [7]) of 3.1%, a viability at 120 h, 0.2 µM [8] of 80.1% and a viability at 120 h, 1 µM [3] of 18.2%.
